We go through 6 compounds from ChEMBL document CHEMBL1667725, “Tuberatolides, potent FXR antagonists from the Korean marine tunicate Botryllus tuberatus” (J Nat Prod, 2011).

One test has as its target T1, Bile acid receptor (Homo sapiens, UniProt Q96RI1).
T1 sequence (Q96RI1 whole entry): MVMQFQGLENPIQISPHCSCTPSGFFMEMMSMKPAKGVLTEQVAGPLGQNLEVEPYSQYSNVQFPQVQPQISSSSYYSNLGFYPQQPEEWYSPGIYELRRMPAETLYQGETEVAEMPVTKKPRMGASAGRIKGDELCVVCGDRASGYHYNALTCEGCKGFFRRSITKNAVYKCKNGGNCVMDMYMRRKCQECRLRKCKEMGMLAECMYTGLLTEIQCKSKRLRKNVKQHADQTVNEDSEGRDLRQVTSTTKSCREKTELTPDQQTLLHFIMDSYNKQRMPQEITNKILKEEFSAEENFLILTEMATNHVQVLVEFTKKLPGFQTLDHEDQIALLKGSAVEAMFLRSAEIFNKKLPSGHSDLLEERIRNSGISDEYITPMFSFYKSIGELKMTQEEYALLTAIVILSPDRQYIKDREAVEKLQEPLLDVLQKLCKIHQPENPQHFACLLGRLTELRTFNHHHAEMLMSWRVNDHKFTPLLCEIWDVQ
As to the kind of experiment: Antagonist activity at human FXR expressed in CV-1 cells assessed as inhibition of CDCA-induced transactivation after 24 hrs by luciferase reporter gene assay. Format: functional, cell-based. The method in brief:
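CV-1 cells in DMEM with 10% resin-charcoal-stripped FBS, 24 h at 37 °C, 5% CO2, then transiently co-transfected with pCMX-hFXR, CMXβ-GAL and Tk(EcRE)6-LUC. After 24 h, compounds were co-treated with 50 µM CDCA; harvest at 24 h. Luciferase normalized to β-galactosidase. Transfections in triplicate; experiments repeated more than three times.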

Test [1] addresses T2, Mineralocorticoid receptor (Homo sapiens) (UniProt P08235).
T2 sequence (whole entry): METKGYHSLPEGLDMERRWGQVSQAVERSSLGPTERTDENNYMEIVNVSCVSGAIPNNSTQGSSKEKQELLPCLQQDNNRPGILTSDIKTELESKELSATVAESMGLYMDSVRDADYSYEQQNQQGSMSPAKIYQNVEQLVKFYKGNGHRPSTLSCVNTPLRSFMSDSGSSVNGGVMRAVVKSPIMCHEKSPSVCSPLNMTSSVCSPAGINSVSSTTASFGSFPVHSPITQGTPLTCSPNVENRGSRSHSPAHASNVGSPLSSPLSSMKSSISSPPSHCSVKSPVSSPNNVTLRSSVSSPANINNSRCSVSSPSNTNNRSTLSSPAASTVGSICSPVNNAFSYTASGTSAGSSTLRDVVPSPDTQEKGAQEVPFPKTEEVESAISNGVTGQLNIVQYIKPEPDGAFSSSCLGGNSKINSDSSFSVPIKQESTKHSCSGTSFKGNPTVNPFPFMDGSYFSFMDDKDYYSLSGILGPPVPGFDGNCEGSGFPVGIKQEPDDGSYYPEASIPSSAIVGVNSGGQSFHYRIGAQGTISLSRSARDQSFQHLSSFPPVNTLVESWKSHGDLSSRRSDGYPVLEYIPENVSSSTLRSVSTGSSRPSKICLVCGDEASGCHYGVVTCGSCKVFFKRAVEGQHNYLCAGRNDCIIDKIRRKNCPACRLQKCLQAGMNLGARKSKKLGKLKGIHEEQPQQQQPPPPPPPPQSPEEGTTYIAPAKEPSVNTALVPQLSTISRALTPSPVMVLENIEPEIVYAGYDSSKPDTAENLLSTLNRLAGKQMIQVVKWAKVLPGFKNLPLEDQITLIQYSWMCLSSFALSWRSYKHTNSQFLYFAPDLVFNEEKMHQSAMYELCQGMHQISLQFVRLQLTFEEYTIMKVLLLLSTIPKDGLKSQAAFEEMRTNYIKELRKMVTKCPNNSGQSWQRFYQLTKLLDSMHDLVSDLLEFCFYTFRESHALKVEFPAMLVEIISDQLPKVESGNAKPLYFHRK
The test can be described thus: Effect on human Gal4-fused MCR at 10 uM by luciferase reporter gene assay.

In test [2] the target is T3, Retinoic acid receptor alpha (Homo sapiens) (UniProt P10276).
T3 sequence (whole entry): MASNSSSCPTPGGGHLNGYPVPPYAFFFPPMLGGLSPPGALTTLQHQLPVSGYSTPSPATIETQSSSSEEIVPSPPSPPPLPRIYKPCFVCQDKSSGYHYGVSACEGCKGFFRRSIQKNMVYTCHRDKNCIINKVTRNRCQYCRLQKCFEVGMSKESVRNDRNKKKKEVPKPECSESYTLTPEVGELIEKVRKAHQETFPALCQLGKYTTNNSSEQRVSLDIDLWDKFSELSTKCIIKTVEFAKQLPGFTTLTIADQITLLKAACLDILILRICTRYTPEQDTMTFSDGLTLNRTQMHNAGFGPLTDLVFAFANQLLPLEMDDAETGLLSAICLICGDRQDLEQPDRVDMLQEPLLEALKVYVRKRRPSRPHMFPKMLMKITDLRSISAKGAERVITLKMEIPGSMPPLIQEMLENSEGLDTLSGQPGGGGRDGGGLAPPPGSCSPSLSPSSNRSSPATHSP
As to the kind of experiment: Effect on human Gal4-fused RAR alpha at 10 uM by luciferase reporter gene assay.

In test [3] the target is T4, Bile acid receptor (Homo sapiens) (UniProt Q96RI1).
T4 sequence (whole entry): T1 sequence (Q96RI1 whole entry)
The test can be described thus: Binding affinity to human FXR ligand binding domain cell free system assessed as release of co-activator peptide SRC-1 after 1 hr by surface plasmon resonance method. In short, it runs like this:
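BIAcore SPR: hFXR LBD (4 µM) preincubated 1 h with compound plus 50 µM CDCA, then injected over a sensor chip bearing immobilized SRC-1 co-activator peptide; co-activator peptide binding to the LBD monitored.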

Each structure is given as a SMILES string. Activity calls are given as the source filed them. The calls are words filed in the database; no cut-off is given here.

With `CC(C)=CCCC1=C[C@@H](C/C(C)=C/CC[C@]2(C)C=Cc3cc(O)cc(C)c3O2)OC1=O` [2'-EPI-TUBERATOLIDE B], the IC50 at Bile acid receptor amounted to 2.5 µM. The result in test [1] and in test [2] was inactive. The outcome in test [3] was Active.
As for `CC(C)=CCC/C(=C/CC/C(C)=C/CC[C@]1(C)C=Cc2cc(O)cc(C)c2O1)C(=O)O` [(R)-SARGACHROMENOL], the IC50 on Bile acid receptor stood at 9 µM. The outcome in test [1] and in test [2] was inactive. Further, in test [3], the outcome was Active.
In the case of `CC(C)=CCC/C(=C/CC/C(C)=C/CC[C@@]1(C)C=Cc2cc(O)cc(C)c2O1)C(=O)O` [(S)-SARGACHROMENOL], on Bile acid receptor, the IC50 turned out to be 17 µM. In addition, the result in test [1] and in test [2] was inactive. In addition, in test [3], the outcome was Active.
Consider `CC(=O)CC/C=C(\C)C[C@@H]1C=C(CCC=C(C)C)C(=O)O1` [TUBERATOLIDE A], for which the IC50 at Bile acid receptor was determined as 3.9 µM. Also, the result in test [1] and in test [2] was inactive. Further, the result in test [3] was Active.
As to `CC(C)=CCCC1=C[C@@H](C/C(C)=C/CC[C@@]2(C)C=Cc3cc(O)cc(C)c3O2)OC1=O` [TUBERATOLIDE B], the IC50 at Bile acid receptor is 1.5 µM. For the same compound, the outcome in test [1] and in test [2] was inactive. Moreover, the outcome in test [3] was Active.
On to `CC(C)=CCCC1=C[C@@H](C/C(C)=C/CC/C(C)=C/CC2=CC(=O)C=C(C)C2=O)OC1=O` [YEZOQUINOLIDE], for which, at Bile acid receptor, the IC50 was found to be 5.9 µM. Further, the outcome in test [1] and in test [2] was inactive. Further, the outcome in test [3] was Active.
